Bioassay records as filed in PubChem.
T cell HTS = T cell immune modulators affecting CD8 T cell-vesicle binding; 2C CD8+ T cell-vesicle binding, flow cytometry; hits give low values; response (vesicle binding), % at 7 µM; 0.068% of 330,000 active;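 active means response, share of CD8 T cells binding vesicles, and their 90th percentile fluorescence all below set limits, cut at about 80% in these data, passing the limit was not always enough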;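 further: values below 100% mean blocked vesicle binding to the CD8+ T cells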
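Incubation: binding step 1.5 h, 37 °C, antibody labelling 20 min, ice; system: murine 2C transgenic CD8+ T lymphocytes; technique: cytometric PE anti-B7-1 and Alexa647 anti-CD8 signals after 1% paraformaldehyde fixation; also added: QL9-charged Drosophila Ld/ICAM-1/B7-1 vesicles; control set: naked versus QL9-loaded vesicles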
Myeloid diff 2 = compounds promoting myeloid differentiation; ER-HoxA9 myeloid progenitors, lysozyme-GFP differentiation, flow cytometry; 1% of 360,000 active; AID 624256; calls only at 10 µM;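 active means normalized GFP-positive differentiation at or above the plate's own cutoff, the solvent-only control mean plus 3 SD; inconclusive means no clear call, values can overlap the other calls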;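 further: cells exposed to compound for four days before flow analysis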
GRK2 inh = inhibitors of human GRK2 displacing RNA aptamer. bead flow cytometry, FAM-aptamer displacement from GRK2. inhibition of aptamer binding, % at 10 µM. 0.59% of 330,000 active. AID 488847;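 active means inhibition of aptamer binding above 40%, roughly 3 SD of noise, on plates passing a quality check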;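 further: median bead fluorescence of bound FAM aptamer so fluorescent compounds give negative values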
Target sequence (P25098 whole entry, looked up): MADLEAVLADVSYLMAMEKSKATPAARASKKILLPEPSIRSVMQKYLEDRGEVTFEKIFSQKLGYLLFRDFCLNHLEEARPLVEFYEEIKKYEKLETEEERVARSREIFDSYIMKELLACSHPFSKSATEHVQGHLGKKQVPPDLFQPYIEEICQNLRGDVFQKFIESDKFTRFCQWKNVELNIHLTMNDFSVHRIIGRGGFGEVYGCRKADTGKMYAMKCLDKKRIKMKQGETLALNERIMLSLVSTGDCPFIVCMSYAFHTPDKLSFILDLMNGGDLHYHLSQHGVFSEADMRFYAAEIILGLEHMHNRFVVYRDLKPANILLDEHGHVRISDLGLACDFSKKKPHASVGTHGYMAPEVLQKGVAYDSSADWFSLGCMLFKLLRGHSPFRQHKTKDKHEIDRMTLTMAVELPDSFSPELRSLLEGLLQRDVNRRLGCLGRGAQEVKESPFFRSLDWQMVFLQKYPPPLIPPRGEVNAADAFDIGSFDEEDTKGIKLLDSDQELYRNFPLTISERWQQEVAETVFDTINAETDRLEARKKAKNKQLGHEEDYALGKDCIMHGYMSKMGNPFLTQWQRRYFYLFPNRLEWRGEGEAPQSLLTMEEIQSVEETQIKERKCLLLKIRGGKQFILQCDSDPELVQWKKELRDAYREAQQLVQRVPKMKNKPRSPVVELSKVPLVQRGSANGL
Rin1 Abl inh = blocks binding of human Rin1 to Abl. AID 588664. TR-FRET Rin1/Abl binding, biochemical. 0.4% of 360,000 active. inhibition, % at 7.35 µM. P00519+Q13671; in the data active means inhibition above about 5%, passing the limit was not always enough
Rce1 inh = yeast Ras-converting enzyme inhibition; calls only; 0.27% of 290,000 active; Q03530; yeast membranes, quenched prenylated peptide cleavage fluorescence;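 active means fall in fluorescence gain of 50% or more versus controls, with final raw signal at or below 3038400; inconclusive means same 50% fall but final raw signal above 3038400; inactive means fall in fluorescence gain under 50%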
SKN-1 block = blocks SKN-1 activity in C. elegans; inhibition, % at 21.8 µM; AID 624304; C. elegans VP596 Pgst-4::GFP/RFP ratio, acrylamide-induced, 24 h; 0.49% of 360,000 active;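 active means interference check ratio from 0.5 to 1.5 plus GFP to RFP signal ratio inhibition reaching or exceeding a fixed threshold, cut at about 30% in these data, passing the limit was not always enough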
A number is an active result; i = inactive; ? = inconclusive; nt = no result given; + = active, no number. Only some compounds are listed: those with a hit (about 2.6% of all), similar ones and a draw of the others.

SMILES	T cell HTS	Myeloid diff 2	GRK2 inh	Rin1 Abl inh	Rce1 inh	SKN-1 block
CCCn1c(SCC(=O)c2ccc3c(c2)OCCO3)n[nH]c1=O	i	i	i	i	i	43.4
COc1ccc(Cc2c(-c3ccco3)nc3c(C)cc(Br)cn23)c(C)c1	nt	i	nt	i	nt	48
CC(C)c1ccccc1OCC(=O)N(C)CC(=O)Nc1ccc(F)cc1	i	i	i	i	i	i
Cn1c(CCNS(=O)(=O)c2ccccc2)nnc1SCc1cccnc1	i	i	i	i	+	i
CC(CC(=O)NCCc1ccc(S(N)(=O)=O)cc1)c1ccccc1 (centres undefined)	i	i	i	i	i	i
CCCC(CCC)C(=O)NCCN1CCOCC1	i	i	i	i	i	i
O=C1c2ccccc2C(=O)C12OC2c1cccc2ccccc12 (centres undefined)	i	i	i	13.3	i	i
Cc1ccc(S(=O)(=O)NNC(=O)C2CC=CCC2C(=O)O)cc1 (centres undefined)	i	i	i	i	i	i
Cc1cccc(NC(=O)C2(c3ccc([N+](=O)[O-])cc3)CCCC2)c1	i	i	i	i	+	i
O=C(Cc1ccccc1)NN=Cc1ccccc1	nt	i	nt	i	nt	i
O=C(CCCn1nnnc1CN1CCOCC1)N1CCC(c2ccc(F)cc2)C1 (centres undefined)	i	i	i	i	i	i
CCC(=O)Nc1ccc2c(c1)OC[C@@H](C)N(C(=O)c1ccccn1)C[C@@H](C)[C@@H](OC)CN(C)C2=O	nt	i	nt	nt	nt	i
CC(=O)Nc1cccc(-c2ccnc3c2CC(C(=O)NCc2cccc(Cl)c2)O3)c1 (centres undefined)	nt	+	nt	i	nt	i
CCN1CCc2c(sc(N)c2C#N)C1	i	i	63.0	i	i	i
Cc1ccc(CNC(=O)C2CCCN2C(=O)Nc2ccccc2)cc1 (centres undefined)	i	i	i	i	i	i
CCOC(=O)c1[nH]c(C)c(C(=O)Nc2cccc(Cl)c2C)c1C	i	+	i	i	i	i
Fc1ccc(-c2cc3nc(-c4ccccc4)cc(N4CCN(CCN5CCOCC5)CC4)n3n2)cc1	nt	+	nt	i	+	i
Fc1ccc(Nc2cccc3nccnc23)cc1	i	i	i	i	i	45
O=C(Nc1nc(-c2ccccc2)cs1)c1ccccc1F	i	i	i	i	i	53
CN(C(=O)c1cccc(NC(=O)Cc2ccc(NC(=O)C3CCN(C(=O)c4ccccc4)CC3)cc2)c1)C1CCC1	nt	i	nt	i	nt	i
Cc1ccc(C(=O)N2CCC(Cc3ccccc3)CC2)cc1S(=O)(=O)N1CCOCC1	nt	i	nt	i	nt	i
CCOC(=O)C1CCN(CC(O)COc2ccc(C(C)(C)C)cc2)CC1 (centres undefined)	i	+	i	i	i	i
Cc1ccc([C@H]2C[C@H](n3cc(-c4ccc(F)cc4)nn3)[C@@H](O)CN2CC2CCCCC2)cc1	nt	i	nt	i	nt	i
CCOC(=O)c1c(-c2ccccc2)c2cc(OC)ccc2n1CCCN(C)C	i	i	i	i	i	i
COc1ncccc1-c1nnn(-c2ccc(Cl)c(Cl)c2)n1	i	i	i	i	i	i
SMILES	T cell HTS	Myeloid diff 2	GRK2 inh	Rin1 Abl inh	Rce1 inh	SKN-1 block
C[C@H](NC(=O)c1[nH]cnc1C(=O)Nc1ccc(Cl)cc1)C(=O)OC(C)(C)C	i	i	i	i	i	36.4
Fc1ccc(Cn2nnc(-c3ccc(Cl)cc3)n2)cc1	i	i	i	i	i	i
Cc1ccc(C(=O)NCC(=O)NCC(c2cccs2)N2CCOCC2)cc1C (centres undefined)	i	nt	i	i	i	i
COc1ccc(CCNC(=O)CSC2=NS(=O)(=O)c3cc(F)ccc3N2)cc1OC	nt	i	nt	i	nt	i
CC(C)(C)OC(=O)N1CCC(NC(=O)c2[nH]cnc2C(=O)Nc2ccccc2)CC1	i	+	i	i	nt	i
CCn1cc(/C=C(\NC(=O)c2ccccc2Cl)C(=O)N2CCOCC2)c2ccccc21	i	i	i	i	+	i
COc1ccc(CNC(C)C2COc3ccccc3O2)c(OC)c1 (centres undefined)	i	i	i	i	i	37
C(=N\NC1=Nc2cccc3cccc1c23)/c1ccccc1	i	i	i	i	i	i
COc1cccc(C2=Nn3c(nnc3-c3ccccc3O)SC2)c1	i	i	i	i	i	i
CC(C)CCN1CC(O)=C(c2nc3ccccc3[nH]2)C1=N	i	i	i	i	i	i
COc1ccc(C2C(C#N)=C(N)SC(N)=C2C#N)cc1OC	i	+	i	i	i	i
N=c1c2c(-c3ccccc3)c(-c3ccccc3)n(Cc3ccccc3)c2ncn1CCCn1ccnc1	i	+	i	i	i	i
COc1ccc(-c2oc3cc(OC(C)=O)cc(OC(C)=O)c3c(=O)c2OC)cc1	nt	i	nt	i	nt	i
COc1ccc(OC)c(/C=C2\SC(=S)N(NS(=O)(=O)c3ccc(C)cc3)C2=O)c1	i	i	i	i	i	i
COc1cc(C(=O)C(=O)N2CCN(c3ccccc3)CC2)cc(OC)c1OC	nt	?	nt	nt	nt	i
O=C(NCc1ccc2c(c1)OCO2)c1cccs1	i	i	i	i	i	i
C/C(=N\NC(=O)Cn1cc([N+](=O)[O-])cn1)c1ccco1	0.0	i	i	i	i	i
CN1CCc2c(sc3c2C(=O)NC(c2ccccc2)N3)C1 (centres undefined)	i	i	i	i	i	47
c1ccc2c(c1)[nH]c1c(N3CCOCC3)ncnc12	i	i	i	i	i	i
CN1/C(=C\C(=O)Nc2cccc(Cl)c2)C(C)(C)c2ccccc21	i	i	i	i	i	50
CN1OC(CC(=O)O)N(c2ccc(Cl)cc2)C1=O (centres undefined)	i	i	i	i	i	i
Cn1c2nc(=O)n(-c3ccccc3)c(=O)c-2nc2c1CCCC2	nt	i	nt	9.1	nt	i
CCN(CC)CCNc1ccc(C)c2sc3ccc(O)cc3c(=O)c12	nt	nt	nt	i	nt	i
N/C(=N\OC(=O)c1cccc(Cl)c1)c1ccncc1	i	i	i	i	i	i
O=C(NCCO)C1CCN(C(=O)c2ccc(-c3ccccc3)cc2)CC1	i	i	i	i	i	i
Cc1cc(OCC(=O)NCc2ccncc2)ccc1Cl	i	i	i	i	i	i
NC(=O)c1c(NC(=O)c2cccnc2Cl)sc2c1CCCC2	0.0	i	i	i	i	i
